Our source for the GFP response vs DMSO, GFP response relative to DMSO and GFP response, % of DMSO values is PubChem BioAssay.

Activity calls are given as the source filed them.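 How the source made its calls, unless noted: active means GFP response above 150% of the DMSO level; inconclusive means fewer than 70 events counted for a yeast strain; inactive means the rest.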

Test [1] can be described thus: RPL19A-GFP modulators, yeast TOR pathway, confirmation, cell-based, S. cerevisiae, flow cytometry, cherry picks, mother/daughter gates (AID 2270;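 active means GFP response below 50% of the DMSO control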). The conditions noted are these: S. cerevisiae RPL19A-GFP strain, 3 h, at 10 µM, stronger effect = lower value, 100 = same GFP as DMSO wells. For orientation: A flow cytometer gives signals particle by particle.
Test [2] is described as follows: LAP4-GFP expression modulators in yeast, confirmation, cell-based, cherry picks, flow cytometry, mother/daughter gates (AID 2271;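 active means GFP response above 150% of the DMSO control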;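 further: ratio of sample to DMSO plate mean so 100% equals DMSO level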). The conditions noted are these: S. cerevisiae LAP4-GFP strain, 3 h, at 10 µM, stronger effect = higher value, 100 means same as DMSO control. The method, boiled down:
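Test system: GFP-fusion yeast strain / Amount: 0.2 OD600 cells / Buffer or medium: SC medium / Dosing: 10 µM single dose / Incubation: compound exposure 3 h at 30 °C, end-over-end rotation / Detection: HT flow cytometry, GFP fluorescence channel / Evaluation: median GFP fluorescence as percent of plate-mean DMSO wells / Control set: DMSO-only negative wells, rapamycin 400 ng/mL positive wells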

Test [3] in a line: modulators of MEP2-GFP levels in yeast, confirmation, S. cerevisiae, flow cytometry GFP, cherry picks (AID 2272;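 active means GFP response above 150% of the DMSO control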;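 further: ratio of well signal to plate DMSO mean so 100% equals DMSO level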). The conditions noted are these: S. cerevisiae MEP2-GFP strain, 3 h, at 10 µM, stronger effect = higher value.
Test [4] in a line: AGP1-GFP expression modulators, hit retest, confirmation, cell-based, flow cytometry, S. cerevisiae, cherry picks (AID 2273).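 Further: median GFP channel fluorescence over the whole cell population gate.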 The conditions noted are these: S. cerevisiae AGP1-GFP strain, 3 h, at 10 µM.
Test [5] can be described thus: modulators of CIT2-GFP expression in yeast, confirmation, S. cerevisiae, GFP fusion, cherry picks, mother/daughter gates (AID 2274). The conditions noted are these: S. cerevisiae CIT2-GFP strain, flow cytometry, 3 h, at 10 µM, stronger effect = higher value.
The mark [6] stands for this setting: measured here: daughter cell gate.
Where [7] appears, read: measured here: mother cell gate.
Setting [8] is: measured here: daughter cell gate response.
The mark [9] stands for this setting: measured here: mother cell gate response.

On to `CNC(=O)c1c(O)c2cccc3c2n(c1=O)CC3`, for which the GFP response vs DMSO in test [1] is 102% (inactive); in test [1] (setting [6]), 99.1%; in test [1] (setting [7]) it was 103%; in test [3] it was 97.5% (inactive). Moreover, the GFP response relative to DMSO in test [2] is 94.2% (inactive); in test [2] (setting [8]) it was 90.7%; in test [2] (setting [9]), 94.6%. In addition, the GFP response, % of DMSO in test [4] was 100% (inactive); in test [5], 93.5% (inactive); in test [5] (setting [6]), 90.9%; in test [5] (setting [7]), 93.3%.
Consider `COc1ccc(NC(=O)/C(Cl)=C(/Cl)S(=O)Cc2ccccc2)cn1` (stereo not drawn), for which the GFP response vs DMSO in test [1] was 104% (inactive); in test [1] (setting [6]), 114%; in test [1] (setting [7]), 95.5%; in test [3], 118% (inactive). Besides, the GFP response relative to DMSO in test [2] is 262% (active); in test [2] (setting [8]), 227%; in test [2] (setting [9]) it was 243%. In addition, the GFP response, % of DMSO in test [4] was 103% (inactive); in test [5], 114% (inactive); in test [5] (setting [6]), 134%; in test [5] (setting [7]), 99.1%.
As for `CCCCC1OC23CCCCC2C(C#N)(C(=N)O3)C1(C#N)C#N` (stereo not drawn), the GFP response vs DMSO was 101% (inactive) in test [1], 100% in test [1] (setting [6]), 96.8% in test [1] (setting [7]) and 176% (active) in test [3]. Moreover, the figures for the GFP response relative to DMSO in test [2], in test [2] (setting [8]) and in test [2] (setting [9]) were 118% (inactive), 117% and 111%, respectively. Also, the GFP response, % of DMSO in test [4] was 103% (inactive); in test [5], 119% (inactive); in test [5] (setting [6]), 103%; in test [5] (setting [7]), 98.7%.
Regarding `CCc1nnc(NC(=O)c2ccc(S(=O)(=O)N(CCOC)CCOC)cc2)o1`, the GFP response vs DMSO was 95% (inactive) in test [1], 94.4% in test [1] (setting [6]), 96.2% in test [1] (setting [7]) and 96.2% (inactive) in test [3]. Besides, the values for the GFP response relative to DMSO in test [2], in test [2] (setting [8]) and in test [2] (setting [9]) were 91.5% (inactive), 96% and 90.8%, respectively. The GFP response, % of DMSO in test [4] was 97.8% (inactive); in test [5], 99.7% (inactive); in test [5] (setting [6]), 101%; in test [5] (setting [7]) it was 101%.
Take `CC(C)c1nnc(SCC(=O)N2CCc3ccccc32)n1C`: the GFP response vs DMSO was 102% (inactive) in test [1], 101% in test [1] (setting [6]), 101% in test [1] (setting [7]) and 102% (inactive) in test [3]. For the same compound, the GFP response relative to DMSO is 96.2% (inactive) in test [2], 95.6% in test [2] (setting [8]) and 99.3% in test [2] (setting [9]). In addition, the GFP response, % of DMSO is 97.6% (inactive) in test [4], 97.8% (inactive) in test [5], 98.1% in test [5] (setting [6]) and 96.6% in test [5] (setting [7]).
For the compound `O=[N+]([O-])/C=C/c1c(OCc2ccccc2)ccc2ccccc12`, the GFP response vs DMSO was 102% (inactive) in test [1], 104% in test [1] (setting [6]), 101% in test [1] (setting [7]) and 98.8% (inactive) in test [3]. The figures for the GFP response relative to DMSO in test [2], in test [2] (setting [8]) and in test [2] (setting [9]) were 112% (inactive), 106% and 118%, respectively. Besides, the GFP response, % of DMSO in test [4] was 102% (inactive); in test [5], 99.7% (inactive); in test [5] (setting [6]), 103%; in test [5] (setting [7]) it was 94.7%.
As for `Cc1nnc(NC(=O)c2nc(S(=O)(=O)Cc3ccccc3C)ncc2Cl)s1`, the GFP response vs DMSO in test [1] was 97.1% (inactive); in test [1] (setting [6]) it was 96.4%; in test [1] (setting [7]), 94.4%; in test [3] it was 99.3% (inactive). The GFP response relative to DMSO in test [2] is 98.9% (inactive); in test [2] (setting [8]) it was 99%; in test [2] (setting [9]), 97.4%. Moreover, the GFP response, % of DMSO is 98.2% (inactive) in test [4], 97.2% (inactive) in test [5], 97.6% in test [5] (setting [6]) and 96% in test [5] (setting [7]).
Regarding `O=C(/C=C/c1ccccc1)C1=C(O)C(=O)N(CCO)C1c1cccc([N+](=O)[O-])c1` (stereo not drawn), the GFP response vs DMSO is 99.8% (inactive) in test [1], 99.3% in test [1] (setting [6]), 100% in test [1] (setting [7]) and 101% (inactive) in test [3]. Also, the GFP response relative to DMSO in test [2] is 97.7% (inactive); in test [2] (setting [8]), 101%; in test [2] (setting [9]), 97.4%. Besides, the GFP response, % of DMSO in test [4] is 103% (inactive); in test [5], 100% (inactive); in test [5] (setting [6]), 101%; in test [5] (setting [7]) it was 99.3%.
Turning to `COc1ccc(N=Cc2nc(-c3ccccc3)oc2OC(C)=O)cc1`, the GFP response vs DMSO in test [1] is 100% (inactive); in test [1] (setting [6]), 99.1%; in test [1] (setting [7]), 101%; in test [3], 95.4% (inactive). The GFP response relative to DMSO is 107% (inactive) in test [2], 96.5% in test [2] (setting [8]) and 111% in test [2] (setting [9]). The GFP response, % of DMSO in test [4] was 94% (inactive); in test [5] it was 90.7% (inactive); in test [5] (setting [6]) it was 90.9%; in test [5] (setting [7]) it was 88.6%.
On to `O=C(Cn1c(=O)oc2cc(S(=O)(=O)N3CCCC3)ccc21)Nc1ccccc1Br`, for which the GFP response vs DMSO is 93.7% (inactive) in test [1], 92.6% in test [1] (setting [6]), 94.3% in test [1] (setting [7]) and 102% (inactive) in test [3]. Also, the GFP response relative to DMSO is 97.9% (inactive) in test [2], 97.6% in test [2] (setting [8]) and 96.1% in test [2] (setting [9]). Besides, the GFP response, % of DMSO in test [4] was 99.9% (inactive); in test [5], 101% (inactive); in test [5] (setting [6]), 103%; in test [5] (setting [7]), 102%.
Turning to `COc1cccc(NC(=O)Nc2ccc3c(c2)nnn3C)c1`, the GFP response vs DMSO in test [1] is 97.8% (inactive); in test [1] (setting [6]) it was 98.1%; in test [1] (setting [7]), 96.9%; in test [3], 100% (inactive). The GFP response relative to DMSO is 103% (inactive) in test [2], 102% in test [2] (setting [8]) and 104% in test [2] (setting [9]). In addition, the GFP response, % of DMSO in test [4] is 97.2% (inactive); in test [5], 101% (inactive); in test [5] (setting [6]), 103%; in test [5] (setting [7]), 101%.
As to `CCOC(=O)N/C(N)=N/c1nc2ccccc2s1`, the GFP response vs DMSO was 85.9% (inactive) in test [1], 82.1% in test [1] (setting [6]), 86.6% in test [1] (setting [7]) and 102% (inactive) in test [3]. For the same compound, the GFP response relative to DMSO in test [2] is 120% (inactive); in test [2] (setting [8]), 113%; in test [2] (setting [9]), 126%. Moreover, the GFP response, % of DMSO in test [4] was 95% (inactive); in test [5] it was 92.6% (inactive); in test [5] (setting [6]), 86.7%; in test [5] (setting [7]) it was 93.4%.
For the compound `CC(C)c1ccc2c(c1)C1(NN=C(c3ccccc3)S1)C(=O)N2` (stereo not drawn), the GFP response vs DMSO in test [1] was 105% (inactive); in test [1] (setting [6]), 107%; in test [1] (setting [7]), 104%; in test [3], 100% (inactive). Besides, the GFP response relative to DMSO is 96.2% (inactive) in test [2], 95.6% in test [2] (setting [8]) and 98.3% in test [2] (setting [9]). Further, the GFP response, % of DMSO is 95.7% (inactive) in test [4], 91.3% (inactive) in test [5], 96.5% in test [5] (setting [6]) and 88% in test [5] (setting [7]).
